The list is not random: actives were taken first. Their share in the collection is about 1%.
LYPLA2 counter = blocks human lysophospholipase 2, a PME1 counter-screen | inhibition, % at 5.9 µM | AID 2177 | 320,000 tested, 0.38% active | recombinant LYPLA2, FP-Rh probe fluorescence polarization | O95372;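 active = inhibition above the screen-wide mean plus 3 SD, limit set per campaign, cut at about 26% in these data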
Target sequence (O95372 whole entry, looked up): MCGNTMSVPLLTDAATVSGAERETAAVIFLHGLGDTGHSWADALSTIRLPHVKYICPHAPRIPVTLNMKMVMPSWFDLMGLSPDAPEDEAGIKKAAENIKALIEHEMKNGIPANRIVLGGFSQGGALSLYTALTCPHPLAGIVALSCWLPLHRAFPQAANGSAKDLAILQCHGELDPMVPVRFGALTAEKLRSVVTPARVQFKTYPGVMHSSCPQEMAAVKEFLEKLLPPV
procasp7 counter = counter-screen for procaspase-3 activators: activators of human procaspase-7; activation, % at 8.5 µM; 330,000 tested, 0.093% active; AID 463210; P55210; recombinant procaspase-7, Ac-DEVD-pNA absorbance 405 nm; D23A/D198A/D206A triple mutant, cannot self-cleave; scale: DMSO 0, 5 µM enzyme 100;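 active = percent activation above the screen-wide mean plus 3 SD, cut at about 25% in these data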
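Assay system: Uncleavable procaspase-7 mutant enzyme / Input: 2 µM procaspase-7 mutant as dispensed / Dosing: single nominal 8.5 µM compound dose, 0.8% DMSO final / Timing: 1 h enzyme–compound preincubation and 2 h substrate reaction, both 25 °C / Detection: p-Nitroaniline absorbance at 405 nm, read at 0 and 120 min / Replication: singlicate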
PME-1 inh = blocks human protein phosphatase methylesterase 1; recombinant PME-1, FP-Rh probe fluorescence polarization; inhibition, % at 5.9 µM; 320,000 tested, 0.53% active; AID 2130;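 active = inhibition above the campaign mean of all compounds plus 3 SD, cut at about 26% in these data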;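 note: competitive labeling of PME-1 active site by serine hydrolase directed probe; inhibitors block probe labeling so polarization falls and inhibition rises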
Fam108B inh = counter-screen for RBBP9 inhibitors: inhibitors of mouse Fam108B; inhibition, % at 9.51 µM; AID 1947; recombinant Fam108B, FP-Rh probe fluorescence polarization; 300,000 tested, 0.33% active;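 active = inhibition above the screen mean inhibition plus 3 SD, computed separately per campaign, cut at about 18% in these data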;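 note: inhibitors lower polarization as less probe binds the enzyme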
LYPLA1 counter = counter-screen for PME1 inhibitors: inhibitors of human LYPLA1 | recombinant LYPLA1, FP-Rh probe fluorescence polarization | inhibition, % at 5.9 µM | 320,000 tested, 0.16% active;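 active = inhibition above the mean of all tested compounds plus 3 SD, set per campaign, cut at about 14% in these data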;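 note: inhibitors block serine hydrolase probe labeling of LYPLA1 so polarization falls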
Target sequence (O75608 whole entry, looked up): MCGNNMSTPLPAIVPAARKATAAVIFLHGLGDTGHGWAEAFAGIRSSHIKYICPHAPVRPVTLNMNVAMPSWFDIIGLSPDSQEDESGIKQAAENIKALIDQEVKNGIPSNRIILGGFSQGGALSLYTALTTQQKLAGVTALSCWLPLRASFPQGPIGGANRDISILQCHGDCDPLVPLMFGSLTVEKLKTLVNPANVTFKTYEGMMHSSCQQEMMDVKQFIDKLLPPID
proCasp3 act = activates human procaspase-3; recombinant procaspase-3 D3A, Ac-DEVD-pNA absorbance 405 nm; activation, % at 8.5 µM; 330,000 tested, 0.11% active;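 active = activation above the mean of all tested compounds plus 3 SD, cut at about 21% in these data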
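Assay system – Procaspase-3 D3A mutant · Benchmarks – DMSO low control, extra-enzyme high control · Technique – 405 nm absorbance of p-nitroaniline, reads at 0 and 120 min · Doses – 8.5 µM nominal · Measure – % activation between DMSO and enzyme-spiked controls · Also added – Ac-DEVD-pNA chromogenic peptide substrate · Schedule – 1 h compound preincubation, 2 h substrate hydrolysis at 25 °C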
Numbers stand for hits; i = inactive; nt = no result given.

SMILES | LYPLA2 counter | procasp7 counter | PME-1 inh | Fam108B inh | LYPLA1 counter | proCasp3 act
COc1cccc(-c2nc(NC(C)C)c3ccccc3n2)c1O | i | i | 26.1 | i | i | i
CCCCCCn1c(=O)[nH]c2nc3cc(N)ccc3nc2c1=O | i | i | 30 | i | i | i
O=C(CCS(=O)(=O)Cc1ccccc1)N1CCN(c2ccc([N+](=O)[O-])cc2)CC1 | i | i | i | i | i | i
O=C(NNc1c2ccccc2nc2ccccc12)c1cccc(O)c1 | i | i | 39.9 | i | i | i
NS(=O)(=O)c1ccc(-c2ccc(/C=N/Nc3ccc(C(=O)O)cc3)o2)cc1 | i | i | i | i | i | i
CN(Cc1nc(-c2cccnc2)no1)S(=O)(=O)c1ccc2ccccc2c1 | i | i | i | i | i | i
OC[C@@H]1[C@@H](c2ccccc2)C(c2cccc(Cl)c2)=NN1c1ccccc1 | nt | i | nt | nt | nt | i
NNC(=O)CCCCCCCCCCOCCCCO | i | i | i | i | i | i
O=C(NNc1c2ccccc2nc2ccccc12)c1ccc(O)cc1 | i | i | 49.4 | i | i | i
Cc1ccc(C(=O)NCCC(=O)N2CCCC2)cc1 | i | i | i | i | i | i
COc1ccc2nc(-c3ccccc3)[nH]c2c1 | i | i | i | i | i | i
CCOC(=O)N1CC=C2C(C#N)=C(N)C(C#N)(C#N)[C@H](c3cccs3)C2C1 (stereo not given in full) | i | i | 31 | i | i | i
O=C1Nc2ccccc2/C1=N\N=C\C1=C(N2CCOCC2)C(=C\c2ccccc2)/CC1 | i | i | 31 | i | i | i
O=C(O)c1ccc(-c2ccc(/C=N/Nc3ccc([N+](=O)[O-])cc3)o2)cc1 | i | i | 47 | i | i | i
O=C(COC(=O)c1cccc(OC(F)F)c1)Nc1ncccn1 | nt | i | nt | nt | nt | i
Cc1ccc(N2C(=O)CCC2=O)c(C)c1 | i | i | i | i | i | i
Cc1[nH]c2ccccc2c1CCNC(=O)c1ccc2c(c1[N+](=O)[O-])C(=O)c1ccccc1C2=O | i | i | 30 | i | i | i
O=C1c2cccnc2C(=O)N1Cc1ccc(S(=O)(=O)N2CCOc3ccc(Cl)cc32)cc1 | i | i | i | i | i | i
CC(=O)N1CCN(c2ccc(NC(=S)NC(=O)COc3ccc(C(C)(C)C)cc3)cc2)CC1 | i | i | 40 | i | i | i
CCOC(=O)C1=C(C)Nc2ccccc2N/C1=N\S(=O)(=O)c1cccc(Cl)c1 | i | i | 26 | nt | i | i
COc1ccc(/C=N/Nc2snc(SC)c2C#N)cc1OC | i | i | 39.7 | i | i | i
COC(=O)c1sc2nc(C)cc(C)c2c1N | i | i | i | i | i | i
COc1ccc(/C=N/NC(=O)c2cc3cc(OC)c(OC)cc3[nH]2)cc1 | i | i | 26.5 | i | i | i
CCC(C)Sc1ccc([C@@H]2[C@H]3C(=O)N(CC)C(=O)[C@H]3[C@]3(C(=O)OC)CCCCN23)cc1 (stereo not given in full) | i | i | i | i | i | i
COc1ccc(-c2cc(C(=O)OCC(=O)NC3CC3)c3ccccc3n2)cc1 | i | 26 | i | nt | i | 44
SMILES | LYPLA2 counter | procasp7 counter | PME-1 inh | Fam108B inh | LYPLA1 counter | proCasp3 act
CCOC(=O)Cc1csc(NC(=O)c2sc3nc4ccc(C)cc4cc3c2N)n1 | i | i | 58.0 | i | i | i
Cc1cccnc1Nc1nc(-c2ccc(O)c(O)c2)cs1 | i | i | 36.3 | i | i | i
N#Cc1c(N)nc2c3c(sc(=N)c2c1N)NC(=O)CC3c1ccccc1 (stereo not given) | i | i | 29 | i | i | i
Cc1[nH]c(N=Nc2ccccc2)nc1N=Nc1ccccc1 | i | i | 76 | i | i | i
CC(C)(C)c1ccc(OCc2ccc(C(=O)N3CCOCC3)o2)cc1 | i | i | i | i | i | i
Cc1cccc(NC(=S)NC2CC3CCCC(C2)N3Cc2ccccc2)c1C (stereo not given) | i | i | i | i | i | i
